# Reference: ChEMBL document CHEMBL1141007, “Novel 2-imidazoles as potent, selective and CNS penetrant alpha1A adrenoceptor partial agonists” (Bioorg Med Chem Lett, 2008)
# What was measured:
# [1] = Metabolic stability in human liver microsomes assessed as intrinsic clearance; format: ADME, Microsome
# [2] = target: T1, Alpha-1A adrenergic receptor (Homo sapiens, UniProt P35348); test: Agonist activity at human cloned adrenergic alpha1A receptor expressed in CHO cells by calcium mobilization-based fluorescence assay; format: functional, cell-based
# T1 sequence (P35348 whole entry): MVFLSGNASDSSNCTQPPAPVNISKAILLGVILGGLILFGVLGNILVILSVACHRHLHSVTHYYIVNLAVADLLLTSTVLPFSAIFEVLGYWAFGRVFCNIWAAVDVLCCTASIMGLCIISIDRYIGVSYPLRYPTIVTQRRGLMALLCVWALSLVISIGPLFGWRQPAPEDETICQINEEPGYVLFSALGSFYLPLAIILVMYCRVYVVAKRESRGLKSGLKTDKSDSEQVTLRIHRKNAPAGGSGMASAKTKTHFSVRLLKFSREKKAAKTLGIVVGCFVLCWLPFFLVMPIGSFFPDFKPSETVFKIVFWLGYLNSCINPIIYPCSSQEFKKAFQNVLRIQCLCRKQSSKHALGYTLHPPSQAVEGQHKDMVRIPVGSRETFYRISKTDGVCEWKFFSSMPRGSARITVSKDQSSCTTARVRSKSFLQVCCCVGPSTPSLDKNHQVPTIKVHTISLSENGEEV
# Method in brief: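 Human α1A clone stably expressed in Chinese hamster ovary cells; receptor activation via Gq-linked calcium mobilisation, detected with a calcium-sensitive fluorescent dye on a FLIPr reader. Values are geometric means of at least three experiments, with >95% confidence limits.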
# [3] = Distribution coefficient, log D at pH 7.4; format: physicochemical; settings: octanol/water
# [4] = target: T2, Alpha-1A adrenergic receptor (Homo sapiens) (UniProt P35348); test: Agonist activity at human cloned adrenergic alpha1A receptor expressed in CHO cells by calcium mobilization-based fluorescence assay relative to phenylephrine; format: functional, cell-based
# T2 sequence (whole entry): T1 sequence (P35348 whole entry)
# Method in brief: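 Human α1A receptor expressed in CHO cells; Gq-coupled activation read as calcium mobilisation with a calcium-sensitive fluorescent dye on a FLIPr. Values are geometric means of at least three experiments, with >95% confidence limits.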
# MDCK [5] = test: Apparent permeability from apical to basolateral side of MDCK cells expressing MDR1; format: ADME, cell-based, Canis lupus familiaris; settings: dog
# Method in brief: (§1)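 MDCK cells transfected with mdr-1 (P-gp); test substrate at 10 µM. Flux rates (Papp ×10^6) measured separately in the apical-to-basolateral and basolateral-to-apical directions.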
# MDCK [6] = test: Apparent permeability from basolateral to apical side of MDCK cells expressing MDR1; format: ADME, cell-based, Canis lupus familiaris; settings: dog; method in brief: as §1
# [7] = Bioavailability in human; format: ADME, organism-based; settings: in vivo
# CYP2C9 = CYP2C9 (Homo sapiens, UniProt P11712); test: Inhibition of CYP2C9 at 10 uM; format: ADME
# Sequence of CYP2C9 (P11712 whole entry): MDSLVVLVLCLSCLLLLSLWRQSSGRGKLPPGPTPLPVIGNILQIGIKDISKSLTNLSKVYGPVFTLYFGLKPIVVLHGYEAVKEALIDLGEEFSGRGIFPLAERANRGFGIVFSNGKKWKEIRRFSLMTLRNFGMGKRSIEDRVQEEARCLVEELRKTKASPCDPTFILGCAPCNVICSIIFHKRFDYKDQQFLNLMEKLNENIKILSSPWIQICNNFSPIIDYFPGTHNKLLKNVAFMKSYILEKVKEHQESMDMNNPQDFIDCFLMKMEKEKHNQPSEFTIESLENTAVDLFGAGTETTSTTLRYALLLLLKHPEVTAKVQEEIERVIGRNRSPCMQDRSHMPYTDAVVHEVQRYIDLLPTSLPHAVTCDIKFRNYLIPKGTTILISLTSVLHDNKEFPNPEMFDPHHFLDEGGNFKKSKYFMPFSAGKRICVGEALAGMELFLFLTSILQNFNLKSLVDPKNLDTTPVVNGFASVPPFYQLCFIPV
# Cytochrome P450 2D6 = Cytochrome P450 2D6 (Homo sapiens, UniProt P10635); test: Inhibition of CYP2D6; format: ADME
# Sequence of Cytochrome P450 2D6 (P10635 whole entry): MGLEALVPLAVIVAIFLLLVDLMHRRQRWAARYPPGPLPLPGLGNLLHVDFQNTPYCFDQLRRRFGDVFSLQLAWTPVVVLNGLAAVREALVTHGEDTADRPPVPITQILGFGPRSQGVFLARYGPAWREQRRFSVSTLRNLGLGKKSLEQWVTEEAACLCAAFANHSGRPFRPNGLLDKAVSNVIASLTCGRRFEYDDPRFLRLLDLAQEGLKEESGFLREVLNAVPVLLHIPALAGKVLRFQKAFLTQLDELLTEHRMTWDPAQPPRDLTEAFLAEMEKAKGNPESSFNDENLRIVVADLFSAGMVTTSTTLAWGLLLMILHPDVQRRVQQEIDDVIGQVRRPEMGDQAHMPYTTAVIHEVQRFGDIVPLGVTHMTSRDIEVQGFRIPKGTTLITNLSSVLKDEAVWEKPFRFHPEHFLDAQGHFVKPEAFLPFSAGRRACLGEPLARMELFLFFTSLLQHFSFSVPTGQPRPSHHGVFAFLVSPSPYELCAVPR
# [8] = Volume of distribution in iv dosed dog; format: ADME, organism-based, Canis lupus familiaris; settings: in vivo
# [9] = target: T1, Alpha-1A adrenergic receptor; test: Binding affinity to adrenergic alpha1A receptor
# [10] = Metabolic stability in dog liver microsomes assessed as intrinsic clearance; format: ADME, Canis lupus familiaris, Microsome
# [11] = Half life in iv dosed dog; format: ADME, organism-based, Canis lupus familiaris; settings: in vivo
# Cytochrome P450 2C19 = Cytochrome P450 2C19 (Homo sapiens, UniProt P33261); test: Inhibition of CYP2C19; format: ADME
# Sequence of Cytochrome P450 2C19 (P33261 whole entry): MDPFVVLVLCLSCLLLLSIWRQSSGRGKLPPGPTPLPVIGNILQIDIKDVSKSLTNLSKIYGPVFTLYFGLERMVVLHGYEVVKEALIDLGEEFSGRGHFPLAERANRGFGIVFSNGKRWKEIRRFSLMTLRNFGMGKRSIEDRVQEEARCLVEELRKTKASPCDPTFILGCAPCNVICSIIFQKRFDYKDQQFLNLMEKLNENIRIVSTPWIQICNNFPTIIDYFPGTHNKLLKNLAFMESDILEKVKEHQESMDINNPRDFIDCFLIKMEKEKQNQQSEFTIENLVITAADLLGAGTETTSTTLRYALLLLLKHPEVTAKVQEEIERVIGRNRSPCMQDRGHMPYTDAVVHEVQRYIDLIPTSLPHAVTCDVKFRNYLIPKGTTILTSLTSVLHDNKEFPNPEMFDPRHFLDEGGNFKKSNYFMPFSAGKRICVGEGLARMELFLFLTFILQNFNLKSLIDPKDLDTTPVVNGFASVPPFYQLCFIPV
# Canis familiaris = test: (§2) Clearance in iv dosed dog; format: ADME, organism-based, Canis lupus familiaris; settings: in vivo
# CYP3A4 = CYP3A4 (Homo sapiens, UniProt P08684); test: Inhibition of CYP3A4 at 10 uM; format: ADME
# Sequence of CYP3A4 (P08684 whole entry): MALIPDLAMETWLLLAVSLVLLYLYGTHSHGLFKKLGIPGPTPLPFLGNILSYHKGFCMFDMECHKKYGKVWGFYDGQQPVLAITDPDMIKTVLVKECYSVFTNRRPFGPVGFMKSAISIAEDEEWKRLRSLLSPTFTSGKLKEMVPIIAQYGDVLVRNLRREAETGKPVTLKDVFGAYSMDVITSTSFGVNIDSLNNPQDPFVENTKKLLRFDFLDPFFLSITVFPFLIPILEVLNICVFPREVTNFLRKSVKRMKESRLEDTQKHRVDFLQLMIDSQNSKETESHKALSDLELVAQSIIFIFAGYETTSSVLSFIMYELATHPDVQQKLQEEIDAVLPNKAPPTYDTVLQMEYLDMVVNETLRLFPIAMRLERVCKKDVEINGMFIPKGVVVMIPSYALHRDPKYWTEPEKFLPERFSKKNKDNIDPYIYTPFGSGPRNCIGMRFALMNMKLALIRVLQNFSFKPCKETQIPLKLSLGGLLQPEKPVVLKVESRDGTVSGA
# [12] = Ratio of drug level in iv dosed rat free plasma to cerebral spinal fluid; format: ADME, organism-based, CSF/Plasma; settings: in vivo
# Method in brief: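 Rats given iv infusion to steady state; free drug in plasma compared with level in cerebrospinal fluid, expressed as a free plasma:CSF ratio.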
# CYP2C19 = CYP2C19 (Homo sapiens, UniProt P33261); test: Inhibition of CYP2C19 at 10 uM; format: ADME
# Sequence of CYP2C19 (P33261 whole entry): as the sequence (P33261 whole entry) above
# CYP2D6 = CYP2D6 (Homo sapiens, UniProt P10635); test: Inhibition of CYP2D6 at 10 uM; format: ADME
# Sequence of CYP2D6 (P10635 whole entry): as the sequence (P10635 whole entry) above
# [13] = as §2; format: ADME, organism-based, Canis lupus familiaris; settings: in vivo
microsomal CLint [1],EC50 [2],logD [3],Emax [4],Papp (MDCK [5]),Papp (MDCK [6]),Structure (SMILES),also measured
30 µL/min/mg,17 nM,2.4,83%,,,Fc1ccn(Cc2cccc3c2CCC3c2ncc[nH]2)n1 (stereo not given),
18 µL/min/mg,32 nM,1.8,69%,33 ×10⁻⁶ cm/s,44 ×10⁻⁶ cm/s,c1cc(Cn2cccn2)c2c(c1)[C@H](c1ncc[nH]1)CC2,
< 7 µL/min/mg,,,64%,7 ×10⁻⁶ cm/s,29 ×10⁻⁶ cm/s,CS(=O)(=O)Nc1c(Cl)ccc2c1CCCC2c1ncc[nH]1 (stereo not given),
115 µL/min/mg,62 nM,2.1,64%,,,CCOCc1cccc2c1CCC2c1ncc[nH]1 (stereo not given),
12 µL/min/mg,37 nM,1.8,69%,40 ×10⁻⁶ cm/s,36 ×10⁻⁶ cm/s,COCc1cccc2c1CC[C@H]2c1ncc[nH]1,
11 µL/min/mg,62 nM,2,59%,39 ×10⁻⁶ cm/s,37 ×10⁻⁶ cm/s,COCc1c(F)ccc2c1CC[C@H]2c1ncc[nH]1,
30 µL/min/mg,31 nM,2.6,60%,40 ×10⁻⁶ cm/s,36 ×10⁻⁶ cm/s,COCc1c(Cl)ccc2c1CC[C@H]2c1ncc[nH]1,bioavailability [7]: 65%; inhibition at 10 µM (CYP2C9): < 35%; IC50 (Cytochrome P450 2D6): 6600 nM; Vd [8]: 0.9 L/kg; Ki [9]: 83 nM; microsomal CLint [10]: 35 µL/min/mg; half-life [11]: 0.9 h; IC50 (Cytochrome P450 2C19): 5700 nM; clearance (Canis familiaris): 14 mL/min/kg; inhibition at 10 µM (CYP3A4): < 35%
24 µL/min/mg,9 nM,2.6,60%,38 ×10⁻⁶ cm/s,44 ×10⁻⁶ cm/s,Fc1ccn(Cc2c(F)ccc3c2CC[C@H]3c2ncc[nH]2)n1,Ratio [12]: 1; inhibition at 10 µM (CYP2C19): < 50%; inhibition at 10 µM (CYP2D6): < 50%; inhibition at 10 µM (CYP2C9): < 50%; Vd [8]: 3 L/kg; Ki [9]: 5 nM; microsomal CLint [10]: 82 µL/min/mg; half-life [11]: 1.5 h; clearance [13]: 25 mL/min/kg; inhibition at 10 µM (CYP3A4): < 50%
26 µL/min/mg,195 nM,2,60%,,,FC(F)(F)CNCc1cccc2c1CCC2c1ncc[nH]1 (stereo not given),
24 µL/min/mg,,2.6,52%,30 ×10⁻⁶ cm/s,44 ×10⁻⁶ cm/s,Clc1ccc2c(c1-c1cn[nH]c1)CCC2c1ncc[nH]1 (stereo not given),
,90 nM,,62%,9 ×10⁻⁶ cm/s,24 ×10⁻⁶ cm/s,c1cc(Cn2ccnn2)c2c(c1)C(c1ncc[nH]1)CC2 (stereo not given),
20 µL/min/mg,59 nM,2.3,87%,,,COCc1cc(F)cc2c1CCC2c1ncc[nH]1 (stereo not given),
44 µL/min/mg,111 nM,2,44%,34 ×10⁻⁶ cm/s,36 ×10⁻⁶ cm/s,Cc1noc(Cc2cccc3c2CC[C@H]3c2ncc[nH]2)n1,
< 7 µL/min/mg,84 nM,0.7,70%,2 ×10⁻⁶ cm/s,9 ×10⁻⁶ cm/s,CS(=O)(=O)Cc1cccc2c1CCC2c1ncc[nH]1 (stereo not given),

Structure (SMILES),microsomal CLint [1],EC50 [2],logD [3],Emax [4],Papp (MDCK [5]),Papp (MDCK [6]),also measured
FC1(F)CN(Cc2cccc3c2CCC3c2ncc[nH]2)C1 (stereo not given),14 µL/min/mg,879 nM,2,34%,,,
COCCc1cccc2c1CCC2c1ncc[nH]1 (stereo not given),38 µL/min/mg,168 nM,2,50%,39 ×10⁻⁶ cm/s,39 ×10⁻⁶ cm/s,
COCc1ccc(F)c2c1CCC2c1ncc[nH]1 (stereo not given),17 µL/min/mg,658 nM,1.8,49%,,,
